According to ChEMBL document CHEMBL4118021, “Studies of TAK1-centered polypharmacology with novel covalent TAK1 inhibitors” (Bioorg Med Chem, 2017):

Experiments:
Format in all cases: cell-based
[1] = biological target: Tyrosine-protein kinase CSK (Homo sapiens) (UniProt P41240); assay: Inhibition of CSK in human SKCO1 cells at 1 uM after 4 hrs using biotin labeled VSDFGLTKEASSTQDTGKLPVK probe by mass-spectrometric analysis relative to control
[2] = biological target: T1, Serine/threonine-protein kinase 4 (Homo sapiens) (UniProt Q13043); assay: Inhibition of MST1 in human SKCO1 cells at 1 uM after 4 hrs using biotin labeled ETGQIVAIKQVPVESDLQEIIK probe by mass-spectrometric analysis relative to control
T1 sequence (whole entry): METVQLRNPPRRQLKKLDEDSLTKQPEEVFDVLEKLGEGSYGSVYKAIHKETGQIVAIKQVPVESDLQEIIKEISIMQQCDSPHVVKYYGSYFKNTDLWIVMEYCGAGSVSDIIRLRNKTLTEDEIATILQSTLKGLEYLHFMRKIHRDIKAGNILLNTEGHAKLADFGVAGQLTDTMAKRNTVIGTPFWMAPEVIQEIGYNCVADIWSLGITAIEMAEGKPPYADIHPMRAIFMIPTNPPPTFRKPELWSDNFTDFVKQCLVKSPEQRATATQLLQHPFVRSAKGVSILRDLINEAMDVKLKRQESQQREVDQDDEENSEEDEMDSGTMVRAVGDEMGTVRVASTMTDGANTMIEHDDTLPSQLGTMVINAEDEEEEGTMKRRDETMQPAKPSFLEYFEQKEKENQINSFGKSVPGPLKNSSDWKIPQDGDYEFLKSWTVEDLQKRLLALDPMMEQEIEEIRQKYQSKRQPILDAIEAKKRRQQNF
Summary of the method: (§1)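 Live SK-CO-1 cells exposed to compound at 1 μM or DMSO for 4 h (KiNativ). Lysates then labeled with lysine-reactive ATP/ADP-biotin probe, and probe-labeled kinase peptides quantified by mass spectrometry. Percent inhibition of probe-dependent recovery calculated relative to DMSO-treated cells.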

[3] = biological target: T2, Inhibitor of nuclear factor kappa-B kinase subunit beta (Homo sapiens) (UniProt O14920); assay: Inhibition of IKKb in human SKCO1 cells at 1 uM after 4 hrs using biotin labeled DLKPENIVLQQGEQR probe by mass-spectrometric analysis relative to control
T2 sequence (whole entry): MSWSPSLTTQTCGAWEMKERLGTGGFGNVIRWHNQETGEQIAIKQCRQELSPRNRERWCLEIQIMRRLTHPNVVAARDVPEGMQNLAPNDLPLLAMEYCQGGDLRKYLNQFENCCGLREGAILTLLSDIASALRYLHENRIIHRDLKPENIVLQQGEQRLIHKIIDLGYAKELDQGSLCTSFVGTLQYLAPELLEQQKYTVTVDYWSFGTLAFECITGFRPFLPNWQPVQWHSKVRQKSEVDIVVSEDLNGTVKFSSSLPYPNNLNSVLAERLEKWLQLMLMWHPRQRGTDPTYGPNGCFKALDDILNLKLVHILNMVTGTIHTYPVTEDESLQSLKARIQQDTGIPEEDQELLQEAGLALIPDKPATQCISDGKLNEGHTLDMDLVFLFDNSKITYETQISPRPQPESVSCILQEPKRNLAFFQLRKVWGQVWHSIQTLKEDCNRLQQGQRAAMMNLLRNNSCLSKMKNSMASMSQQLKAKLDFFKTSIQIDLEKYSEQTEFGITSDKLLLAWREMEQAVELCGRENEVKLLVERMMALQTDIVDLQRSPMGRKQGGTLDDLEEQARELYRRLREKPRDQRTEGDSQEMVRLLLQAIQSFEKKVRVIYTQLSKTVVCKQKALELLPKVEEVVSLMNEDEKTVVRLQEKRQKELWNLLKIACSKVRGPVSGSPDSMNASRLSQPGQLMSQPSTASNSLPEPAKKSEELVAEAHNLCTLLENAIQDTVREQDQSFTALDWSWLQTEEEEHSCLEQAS

[4] = biological target: Mitogen-activated protein kinase kinase kinase 4 (Homo sapiens) (UniProt Q9Y6R4); assay: Inhibition of MAP3K4 in human SKCO1 cells at 1 uM after 4 hrs using biotin labeled DIKGANIFLTSSGLIK probe by mass-spectrometric analysis relative to control
[5] = biological target: Mitogen-activated protein kinase kinase kinase kinase 1 (Homo sapiens) (UniProt Q92918); assay: Inhibition of HPK1 in human SKCO1 cells at 1 uM after 4 hrs using biotin labeled DIKGANILINDAGEVR probe by mass-spectrometric analysis relative to control
[6] = biological target: T3, Dual specificity protein kinase TTK (Homo sapiens) (UniProt P33981); assay: Inhibition of TTK in human SKCO1 cells at 1 uM after 4 hrs using biotin labeled NMLEAVHTIHQHGIVHSDLKPANFLIDGMLK probe by mass-spectrometric analysis relative to control; summary of the method: as §1
T3 sequence (whole entry): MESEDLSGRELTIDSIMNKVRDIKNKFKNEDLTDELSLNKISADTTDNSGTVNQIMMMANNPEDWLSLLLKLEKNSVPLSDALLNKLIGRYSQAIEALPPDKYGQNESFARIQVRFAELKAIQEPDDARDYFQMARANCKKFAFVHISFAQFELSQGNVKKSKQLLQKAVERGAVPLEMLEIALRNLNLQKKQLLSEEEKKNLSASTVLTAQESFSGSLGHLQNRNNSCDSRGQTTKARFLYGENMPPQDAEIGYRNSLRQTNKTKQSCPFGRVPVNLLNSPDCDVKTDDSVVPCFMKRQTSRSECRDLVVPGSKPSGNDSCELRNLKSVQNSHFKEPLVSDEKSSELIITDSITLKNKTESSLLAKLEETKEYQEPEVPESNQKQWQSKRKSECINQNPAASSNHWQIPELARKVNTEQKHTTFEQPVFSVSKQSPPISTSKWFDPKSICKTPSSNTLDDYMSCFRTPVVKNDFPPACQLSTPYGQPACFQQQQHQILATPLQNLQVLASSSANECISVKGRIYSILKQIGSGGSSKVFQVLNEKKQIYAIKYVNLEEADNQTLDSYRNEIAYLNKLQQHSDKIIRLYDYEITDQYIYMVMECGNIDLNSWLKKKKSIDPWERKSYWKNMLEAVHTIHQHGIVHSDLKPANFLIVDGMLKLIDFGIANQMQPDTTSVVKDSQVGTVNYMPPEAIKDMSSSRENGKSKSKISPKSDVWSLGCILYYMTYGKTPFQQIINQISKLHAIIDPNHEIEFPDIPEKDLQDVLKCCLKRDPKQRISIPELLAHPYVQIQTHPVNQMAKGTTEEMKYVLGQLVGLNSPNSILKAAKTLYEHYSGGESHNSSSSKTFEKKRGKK

[7] = biological target: Ribosomal protein S6 kinase alpha-1 (Homo sapiens) (UniProt Q15418); assay: Inhibition of RSK1 domain1 in human SKCO1 cells at 1 uM after 4 hrs using biotin labeled LTDFGLSKEAIDHEKK probe by mass-spectrometric analysis relative to control; summary of the method: as §1
[8] = biological target: Cyclin-dependent kinase 11B (Homo sapiens) (UniProt P21127); assay: Inhibition of PITSLRE in human SKCO1 cells at 1 uM after 4 hrs using biotin labeled DLKTSNLLLSHAGILK probe by mass-spectrometric analysis relative to control; summary of the method: as §1
Cyclin-dependent kinase 11B (Homo sapiens), sequence (P21127 whole entry): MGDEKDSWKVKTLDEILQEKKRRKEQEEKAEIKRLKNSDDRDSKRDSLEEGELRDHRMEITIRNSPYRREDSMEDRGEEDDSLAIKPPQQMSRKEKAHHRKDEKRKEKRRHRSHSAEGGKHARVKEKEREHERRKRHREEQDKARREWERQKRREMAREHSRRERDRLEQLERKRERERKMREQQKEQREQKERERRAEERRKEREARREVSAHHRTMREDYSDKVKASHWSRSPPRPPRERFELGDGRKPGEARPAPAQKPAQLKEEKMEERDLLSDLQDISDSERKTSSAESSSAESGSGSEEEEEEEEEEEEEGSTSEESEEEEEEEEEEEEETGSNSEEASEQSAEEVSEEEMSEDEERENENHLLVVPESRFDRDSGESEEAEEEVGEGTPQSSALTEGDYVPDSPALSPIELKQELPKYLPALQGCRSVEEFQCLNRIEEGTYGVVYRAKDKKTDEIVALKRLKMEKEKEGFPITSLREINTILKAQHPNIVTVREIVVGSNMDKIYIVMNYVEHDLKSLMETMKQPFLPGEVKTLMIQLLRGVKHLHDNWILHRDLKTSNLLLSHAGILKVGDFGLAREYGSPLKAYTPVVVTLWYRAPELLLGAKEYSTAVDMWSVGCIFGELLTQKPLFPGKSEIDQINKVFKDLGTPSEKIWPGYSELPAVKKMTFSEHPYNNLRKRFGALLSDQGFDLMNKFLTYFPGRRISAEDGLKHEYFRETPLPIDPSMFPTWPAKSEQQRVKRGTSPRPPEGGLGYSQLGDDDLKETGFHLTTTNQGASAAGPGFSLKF

Mitogen-activated protein kinase kinase kinase kinase 1 (Homo sapiens), sequence (Q92918 whole entry, looked up): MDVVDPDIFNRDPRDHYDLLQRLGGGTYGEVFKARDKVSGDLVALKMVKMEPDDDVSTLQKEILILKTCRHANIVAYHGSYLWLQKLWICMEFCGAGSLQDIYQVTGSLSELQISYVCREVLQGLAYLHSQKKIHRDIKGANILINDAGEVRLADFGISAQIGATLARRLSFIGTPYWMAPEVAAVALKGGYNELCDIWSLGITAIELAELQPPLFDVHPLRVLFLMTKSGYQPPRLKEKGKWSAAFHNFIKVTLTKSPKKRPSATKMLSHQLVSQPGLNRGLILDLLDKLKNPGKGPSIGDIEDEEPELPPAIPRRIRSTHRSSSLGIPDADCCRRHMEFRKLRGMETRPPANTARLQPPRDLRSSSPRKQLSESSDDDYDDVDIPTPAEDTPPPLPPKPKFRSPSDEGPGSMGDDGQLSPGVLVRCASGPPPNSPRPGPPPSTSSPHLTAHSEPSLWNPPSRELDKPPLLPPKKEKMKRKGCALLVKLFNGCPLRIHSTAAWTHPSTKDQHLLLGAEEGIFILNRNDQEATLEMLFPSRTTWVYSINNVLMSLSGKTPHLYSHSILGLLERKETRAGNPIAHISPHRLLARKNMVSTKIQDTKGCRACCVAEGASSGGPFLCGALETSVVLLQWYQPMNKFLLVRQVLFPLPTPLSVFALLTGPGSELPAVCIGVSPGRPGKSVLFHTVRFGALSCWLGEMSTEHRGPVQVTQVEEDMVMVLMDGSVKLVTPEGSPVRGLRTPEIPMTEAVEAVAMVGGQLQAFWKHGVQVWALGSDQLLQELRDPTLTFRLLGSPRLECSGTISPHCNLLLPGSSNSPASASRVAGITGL
Mitogen-activated protein kinase kinase kinase 4 (Homo sapiens), sequence (Q9Y6R4 whole entry): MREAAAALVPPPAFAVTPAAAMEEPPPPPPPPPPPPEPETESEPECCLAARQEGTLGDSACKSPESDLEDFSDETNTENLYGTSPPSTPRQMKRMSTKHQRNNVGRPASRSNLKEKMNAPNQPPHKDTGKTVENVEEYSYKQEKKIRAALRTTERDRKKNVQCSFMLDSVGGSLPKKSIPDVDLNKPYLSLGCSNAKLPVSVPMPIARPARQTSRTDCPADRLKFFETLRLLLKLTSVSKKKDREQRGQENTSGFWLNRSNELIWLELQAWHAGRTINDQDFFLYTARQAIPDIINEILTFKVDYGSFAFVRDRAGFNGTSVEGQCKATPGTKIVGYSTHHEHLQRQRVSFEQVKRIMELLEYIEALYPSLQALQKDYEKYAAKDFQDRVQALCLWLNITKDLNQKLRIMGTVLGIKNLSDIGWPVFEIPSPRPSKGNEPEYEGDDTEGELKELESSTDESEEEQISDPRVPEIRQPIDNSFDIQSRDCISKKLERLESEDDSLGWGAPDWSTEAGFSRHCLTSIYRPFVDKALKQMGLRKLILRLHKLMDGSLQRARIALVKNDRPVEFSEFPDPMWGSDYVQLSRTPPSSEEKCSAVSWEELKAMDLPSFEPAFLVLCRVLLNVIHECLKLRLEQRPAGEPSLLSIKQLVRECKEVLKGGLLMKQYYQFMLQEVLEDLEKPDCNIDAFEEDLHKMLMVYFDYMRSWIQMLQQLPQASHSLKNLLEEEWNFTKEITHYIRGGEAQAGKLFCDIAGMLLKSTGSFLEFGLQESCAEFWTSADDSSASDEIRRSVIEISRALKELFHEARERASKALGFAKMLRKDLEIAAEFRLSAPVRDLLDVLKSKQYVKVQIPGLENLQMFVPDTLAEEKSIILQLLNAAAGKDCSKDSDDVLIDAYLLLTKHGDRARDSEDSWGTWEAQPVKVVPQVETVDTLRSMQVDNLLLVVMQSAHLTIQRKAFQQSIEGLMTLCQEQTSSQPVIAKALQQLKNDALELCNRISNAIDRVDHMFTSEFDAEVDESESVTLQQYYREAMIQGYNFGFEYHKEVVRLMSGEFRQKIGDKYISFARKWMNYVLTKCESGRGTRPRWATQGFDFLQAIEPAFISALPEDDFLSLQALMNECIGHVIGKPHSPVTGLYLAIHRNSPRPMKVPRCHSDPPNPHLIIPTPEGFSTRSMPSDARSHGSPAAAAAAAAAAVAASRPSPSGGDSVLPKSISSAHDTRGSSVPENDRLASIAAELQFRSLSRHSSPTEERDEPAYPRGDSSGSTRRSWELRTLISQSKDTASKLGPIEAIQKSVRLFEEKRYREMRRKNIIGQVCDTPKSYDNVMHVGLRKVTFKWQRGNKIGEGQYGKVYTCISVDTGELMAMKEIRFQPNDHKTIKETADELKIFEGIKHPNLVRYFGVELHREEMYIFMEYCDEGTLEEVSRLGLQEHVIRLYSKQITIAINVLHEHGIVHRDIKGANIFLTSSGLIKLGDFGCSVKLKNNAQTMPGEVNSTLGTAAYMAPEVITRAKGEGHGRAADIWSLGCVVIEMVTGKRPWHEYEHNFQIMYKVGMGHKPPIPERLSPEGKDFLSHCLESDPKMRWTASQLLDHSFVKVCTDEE
Ribosomal protein S6 kinase alpha-1 (Homo sapiens), sequence (Q15418 whole entry, the tested form may be a part): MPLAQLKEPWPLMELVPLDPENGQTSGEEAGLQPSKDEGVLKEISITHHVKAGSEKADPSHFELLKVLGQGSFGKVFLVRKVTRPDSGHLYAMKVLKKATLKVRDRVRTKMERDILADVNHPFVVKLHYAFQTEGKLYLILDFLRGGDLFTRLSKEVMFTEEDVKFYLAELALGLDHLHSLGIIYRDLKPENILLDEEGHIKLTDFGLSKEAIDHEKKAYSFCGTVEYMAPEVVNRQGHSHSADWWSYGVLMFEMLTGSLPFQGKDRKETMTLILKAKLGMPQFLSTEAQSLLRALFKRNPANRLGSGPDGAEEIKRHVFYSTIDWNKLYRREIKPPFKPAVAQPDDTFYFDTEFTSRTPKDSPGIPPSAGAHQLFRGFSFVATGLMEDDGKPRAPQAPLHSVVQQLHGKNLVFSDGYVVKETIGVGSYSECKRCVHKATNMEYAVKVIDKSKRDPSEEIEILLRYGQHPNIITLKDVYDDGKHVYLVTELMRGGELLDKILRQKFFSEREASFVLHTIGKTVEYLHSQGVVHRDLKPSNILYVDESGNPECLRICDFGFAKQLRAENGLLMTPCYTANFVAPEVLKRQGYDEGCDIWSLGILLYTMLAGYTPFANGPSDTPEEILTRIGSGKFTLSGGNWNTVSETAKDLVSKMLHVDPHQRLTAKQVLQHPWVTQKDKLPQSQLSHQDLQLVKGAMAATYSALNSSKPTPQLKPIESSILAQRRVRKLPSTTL
Tyrosine-protein kinase CSK (Homo sapiens), sequence (P41240 2-450 limits assumed): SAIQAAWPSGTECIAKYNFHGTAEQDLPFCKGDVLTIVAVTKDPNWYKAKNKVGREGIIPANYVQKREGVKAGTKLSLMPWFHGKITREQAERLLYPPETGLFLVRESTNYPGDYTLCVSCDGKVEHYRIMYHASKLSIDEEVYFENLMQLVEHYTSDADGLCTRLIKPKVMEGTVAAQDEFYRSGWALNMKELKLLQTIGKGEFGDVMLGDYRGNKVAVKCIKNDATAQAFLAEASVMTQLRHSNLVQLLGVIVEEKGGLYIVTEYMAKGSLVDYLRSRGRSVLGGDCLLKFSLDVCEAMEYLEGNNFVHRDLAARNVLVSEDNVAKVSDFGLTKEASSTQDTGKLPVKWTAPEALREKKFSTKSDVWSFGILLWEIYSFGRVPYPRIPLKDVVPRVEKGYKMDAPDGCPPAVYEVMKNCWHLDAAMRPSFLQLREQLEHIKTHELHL

SMILES | inhibition [1] [%] | inhibition [2] [%] | inhibition [3] [%] | inhibition [4] [%] | inhibition [5] [%] | inhibition [6] [%] | inhibition [7] [%] | inhibition [8] [%]
COc1cc(O)c2c(c1)/C=C/C[C@H](O)[C@H](O)C(=O)/C=C\C[C@H](C)OC2=O | -1.8 | -4.7 | -3 | 17.8 | 77.3 | 32.5 | 54.5 | -1.4
C=CC(=O)Nc1ccccc1Oc1nc(Nc2cnn(CCOC)c2)ncc1Cl | 5.2 | -0.9 | -9 | 12.9 | 72.6 | 25.4 | 33.5 | -0.8
C=CC(=O)Nc1ccccc1Nc1nc(Nc2ccc(N3CCN(C)CC3)cc2)ncc1Cl | -0.8 | -6.4 | 15.3 | 63.3 | 34.9 | 40.6 | 56.2 | -5.5
